Screening data from PubChem BioAssay.
Shown are actives, neighbours in structure and some others; about 3.8% of the full set was active somewhere.
Exocytosis inh = LAMP-1 surface exposure blockers, TALL-104 cells – cell-based, flow cytometry, MLPCN library, primary screen; TALL-104 LAMP-1 surface exposure; cells stimulated with thapsigargin and PMA; inhibition, % at 10 µM; hit rate 0.66% among 360,000;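 active = inhibition above about 55%, limit read from the data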
MPTP block = mitochondrial permeability transition pore inhibitors, primary screen, biochemical, isolated mouse mitochondria, absorbance; AID 602449, 2012; inhibition, % at 10 µM; Ca2+ swelling absorbance, 30 min; hit rate 1.4% among 360,000;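 active = inhibition of 50% or more, scaled per plate between neutral and stimulator controls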;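 note: 0% = DMSO wells given calcium and 100% = 1 mM EGTA wells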
B2AR ag = beta2AR agonists driving receptor internalization, primary screen, cell-based, FAP fluorogen, flow cytometry; Beta-2 adrenergic receptor (Homo sapiens), P07550; Am2.2-beta2AR cells; response, % (test concentration not listed); hit rate 0.43% among 340,000; AID 504454, 2011;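 active = response above a set limit, near 3 SD of response in nonfluorescent compounds, cut at about 42% in these data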
Target sequence (P07550 whole entry, looked up): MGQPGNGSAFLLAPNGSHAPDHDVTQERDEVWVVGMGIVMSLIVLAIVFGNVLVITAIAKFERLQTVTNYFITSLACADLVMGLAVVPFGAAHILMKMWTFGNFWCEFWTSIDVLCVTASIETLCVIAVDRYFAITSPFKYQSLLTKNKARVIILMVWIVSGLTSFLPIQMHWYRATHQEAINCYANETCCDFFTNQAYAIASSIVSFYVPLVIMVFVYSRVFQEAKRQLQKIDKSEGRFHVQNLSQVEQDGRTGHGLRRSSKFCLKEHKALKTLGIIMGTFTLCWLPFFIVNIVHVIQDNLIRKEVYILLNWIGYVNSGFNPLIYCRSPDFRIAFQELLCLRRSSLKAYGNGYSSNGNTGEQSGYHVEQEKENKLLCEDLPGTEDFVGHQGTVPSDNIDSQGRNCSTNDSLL
T cell HTS = modulators of CD8 T cell-vesicle binding, primary screen, mouse 2C CD8+ T cells, flow cytometry | 2C CD8+ T cell-vesicle binding; active compounds read low | response (vesicle binding), % at 7 µM | hit rate 0.068% among 330,000 | AID 2052, 2009;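 active = response, share of CD8 T cells binding vesicles, and their 90th percentile fluorescence all below set limits, cut at about 80% in these data, passing the limit was not always enough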;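 note: values below 100% mean blocked vesicle binding to the CD8+ T cells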
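incubation = binding step 1.5 h, 37 °C, antibody labelling 20 min, ice | test system = 2C mouse CD8+ T cells | read-out basis = percent CD8+ FL2 mean versus row control | controls = Peptide-free naked vesicles (low) and QL9 vesicles with 0.7% DMSO vehicle (high) | detection = flow cytometry of vesicle-bound cells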
V-ATPase pH = regulators of yeast V-ATPase proton pumping, primary screen, pHLuorin cytosolic pH fluorescence; S. cerevisiae; response, % at 10 µM; hit rate 0.37% among 350,000; AID 504577, 2011; in the data active = response mostly above about 7.3%, no sharp cut-off; inactive = mostly below about 5.4%; note: actives read high
rCAG RNA binder = binders of r(CAG) RNA repeats, primary screen, biochemical, fluorescence. r(CAG) RNA repeat, TO-PRO-1 dye displacement fluorescence. inhibition, % at 3 µM. hit rate 1.3% among 370,000;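 active = inhibition above the plate cutoff, the mean of all test compounds on that plate plus 3 SD, cut at about 35% in these data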;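 note: 0% = DMSO alone and 100% = 100 µM mitoxantrone as full dye displacement; higher means more dye released from RNA so lower well fluorescence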
Rh123 counter = fluorescence retest of MPTP screen hits in isolated mitochondria, single concentration; AID 624504, 2012; shares compounds with MPTP block; inhibition, % at 10 µM; membrane potential, Rhodamine 123 fluorescence; hit rate 78% among 5,000; in the data active = inhibition above about 22%;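 note: 0% = DMSO vehicle and 100% = positive control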
MPTP swell DR = mitochondrial permeability transition pore inhibitors, dose response, biochemical, absorbance, uHTS hits | isolated mitochondria swelling | shares compounds with MPTP block | IC50, µM | AID 651561, 2012 | hit rate 58% among 780; in the data active = IC50 below about 20 µM
MPTP counter DR = fluorescent counter-screen in isolated mitochondria, dose response, counter-screen for MPTP inhibitor project, biochemical, fluorescence, uHTS hits. hit rate 49% among 780. shares compounds with MPTP block. isolated mitochondria counterscreen, fluorescence read-out. IC50, µM; in the data active = IC50 below about 80 µM
* = called active by the depositor; / = not tested or not shown.

SMILES	Exocytosis inh	MPTP block	B2AR ag	T cell HTS	V-ATPase pH	rCAG RNA binder	Rh123 counter	others
Nc1[nH]c(C(=O)c2ccccc2)c(-c2ccccc2Br)c1C(=O)c1cccs1	/	/	/	/	/	10.4	/
COc1cccc(CNS(=O)(=O)c2ccc3c(c2)CC(C)N3C(=O)C2CC2)c1 (configuration not stated)	2.1	27.4	-12.7	280.5	-3.8	-1.9	/
COc1ccc(CNC(=S)Nc2ccccc2)cc1Cl	-28.5	1.4	-2.2	244.4	-10.7	1.4	/
COc1ccc(COCC(O)CN2CCC(CN3C(=O)c4cccc5cccc(c45)C3=O)CC2)cc1OC (configuration not stated)	-1.9	90.2*	16.0	544.4	6.1	1.9	18.1	MPTP swell DR=6.33*;MPTP counter DR=46.1*
C#CCCCN([C@H](C(=O)OC)C(C)C)S(=O)(=O)c1ccc(F)cc1Br	/	/	/	/	/	0.5	/
COc1ccc(C2=NOC(COc3ccc4c(C)cc(=O)oc4c3)C2)c(OC)c1 (configuration not stated)	-6.6	3.5	20.5	578.8	-3.7	3.1	/
Cc1ccc(S(=O)(=O)N(C)[C@H]2C[C@H]3c4[nH]c5cccc(-c6ccccc6)c5c4CCN3C(=O)[C@H]2[C@H](C)O)cc1	/	/	/	/	/	14.9	/
CCOC(=O)/C(C#N)=C\c1cc(C)n(-c2ccccc2)c1C	21.1	0.3	6.2	459.6	-4.2	1.0	/
COc1ccc(CSCCNC(=S)Nc2ccccc2)cc1Cl	0.1	78.5*	4.1	100.9	-2.0	-0.3	90.1*
CC1CCN(S(=O)(=O)c2ccc(Oc3ccc([N+](=O)[O-])cc3)cc2)CC1	-0.5	66.9*	18.1	275.6	0.8	-2.9	70.8*
O=C(CSc1nc(-c2ccco2)cc(C(F)(F)F)n1)Nc1ccc(C(=O)N2CCCCC2)cc1	-6.4	53.8*	-22.9	415.2	1.1	-1.0	92.4*
Cc1cccc(OCC(O)Cn2c(=N)n(CCN3CCCCC3)c3ccccc32)c1 (configuration not stated)	13.9	-1.4	20.6	298.4	1.1	8.9	/
COc1ccc(NCc2nc3ccccc3n2CCOc2ccc(C)cc2)cc1	7.9	69.6*	-0.3	315.7	-80.2	-1.9	37.2*
NS(=O)(=O)c1cccc(NC(=O)Nc2ccc(Cl)cc2)c1	2.1	89.0*	3.8	308.7	6.7	4.2	85.8*
NC(=O)CCN1CCN(CCOC2Cc3cc(Cl)ccc3Sc3ccccc32)CC1 (configuration not stated)	-2.9	61.6*	1.8	215.5	-1.3	-4.6	-7.6	MPTP swell DR=>100;MPTP counter DR=>80
CCOC(=O)C1=C(CSc2nc(CC)c(C)cc2C#N)OC(N)=C(C#N)C1c1ccccc1 (configuration not stated)	20.6	0.8	8.6	202.5	1.3	6.0	/
O=C(COC(=O)C1CC2C=CC1C2)Nc1cccc(S(=O)(=O)N2CCCCC2)c1 (configuration not stated)	-1.9	58.8*	2.1	320.3	5.9	-1.4	37.5*
O=S(=O)(c1ccc(NC(=S)NC23CC4CC(CC(C4)C2)C3)cc1)N1CCCCC1	-0.6	89.8*	/	/	0.7	7.1	60.7*
COc1ccc(-n2c(SCc3nc4ccccc4[nH]3)nc3ccccc3c2=O)cc1	/	/	/	/	/	9.2	/
CC(=O)c1c(C)[nH]c(C(=O)Nc2ccc(Cl)c(S(=O)(=O)N3CCOCC3)c2)c1C	-4.1	63.5*	30.0	268.8	-2.3	4.8	79.8*
CC(=O)N1c2cc(S(=O)(=O)N3CCN(c4ccccc4F)CC3)c(Br)cc2CC1C (configuration not stated)	/	/	/	/	/	1.6	/
O=C(CSc1nnc(-c2cccnc2)s1)Nc1ccnc2ccccc12	0.0	103.8*	-25.8	146.6	1.6	2.9	73.4*
Cc1csc(-c2cc(C(=O)NCc3cc(C(F)(F)F)cc(C(F)(F)F)c3)n[nH]2)c1	-0.7	71.9*	/	/	/	3.1	77.9*
O=C(Nc1ccc(Cl)cc1)Nc1nnc(CSCc2ccccc2Cl)s1	38.9	79.1*	6.3	169.7	1.8	5.2	56.8*
C#CCN1C(=O)[C@]2(NCCc3c2[nH]c2ccc(OC)cc32)c2ccccc21	/	/	/	/	/	-0.8	/
SMILES	Exocytosis inh	MPTP block	B2AR ag	T cell HTS	V-ATPase pH	rCAG RNA binder	Rh123 counter	others
Cc1cccc(C2=CC(=O)CC(C)(C)C2=O)c1	/	/	/	/	/	1.6	/
CC(=O)c1ccc(NC(=S)NC2CCCC(C)C2C)cc1 (configuration not stated)	-1.3	71.1*	1.4	288.3	-0.8	8.0	75.5*
Cc1ccc(Cl)cc1-c1cc(C(=O)NCc2cc(C(F)(F)F)cc(C(F)(F)F)c2)[nH]n1	8.3	95.7*	/	/	/	1.0	82.7*
Oc1ccccc1-c1cc(C(F)(F)C(F)F)nc(-c2ccccc2)n1	-2.0	0.8	4.0	270.7	-0.5	-1.0	/
CC1(C(=O)NS(=O)(=O)c2cccc(Cl)c2)CCN1C(=O)Cc1ccccc1 (configuration not stated)	3.0	-0.5	/	/	/	7.6	/
COC(=O)[C@]1(CNC(C)=O)CC(=O)N(Cc2ccc(Cl)cc2)[C@@H]1c1ccc(OC)cc1	/	/	/	/	/	1.9	/
N#CC1(C#N)CC(C=O)=C(N)C1(C#N)CC(=O)C12CC3CC(CC(C3)C1)C2 (configuration not stated)	-5.9	72.7*	10.1	257.7	0.9	31.0	55.1*
O=C(NCCc1ccccc1)OCc1cn(Cc2cccc(Cl)c2)nn1	/	/	/	/	/	-1.5	/
O=C1c2ccccc2C2Cc3nnccc3CN12 (configuration not stated)	/	/	/	/	/	5.2	/
COc1ccc(C(=O)Nc2ccc3oc(-c4cccc(F)c4)nc3c2)cc1OC	-1.9	-0.5	8.7	637.9	-1.7	2.0	/
COc1ccc(-n2cc(CNC3CCN(C)CC3)c(-c3cccc(F)c3)n2)cc1	42.7	93.4*	34.0	235.2	0.3	-1.8	-13.6	MPTP swell DR=7.04*;MPTP counter DR=>80
CCN(CC)S(=O)(=O)c1cc([N+](=O)[O-])ccc1NNC(=O)Nc1ccc(F)cc1	-1.1	85.6*	7.2	382.1	7.8	8.1	91.6*
CC(C)(C)c1ccc(OCCNC(=S)Nc2ccccc2)cc1	1.1	92.5*	-8.8	205.9	-3.4	-0.8	89.5*
Cc1oc(S(=O)(=O)N2CCCCC2)cc1NC(=O)Nc1ccccc1	0.2	51.2*	0.8	113.1	0.6	17.4	54.0*
O=C(Oc1ccc2ccc(OC(=O)N3CCCCCC3)cc2c1)N1CCCCCC1	26.6	69.1*	20.9	495.9	2.7	-3.4	81.5*
